From ChEMBL document CHEMBL4428120, “In silico and in vitro methods to identify ebola virus VP35-dsRNA inhibitors” (Bioorg Med Chem, 2016)
Active and inactive are the calls of the source. The calls are words filed in the database; no cut-off is given here.

Experiments:
Ebolavirus [1] = experiment: Inhibition of fluorescent dsRNA probe binding to N-terminal His-tagged recombinant Ebola virus VP35 interferon inhibitory domain assessed as normalized intensity for DNA binding at 200 uM pre-incubated for 5 mins before dsRNA addition and measured after 5 mins by ethidium bromide displacement based EMSA method relative to control; set-up: scale not given: the % may be the effect or the level left
DNA = experiment: Binding affinity to DNA (unknown origin) assessed as inhibition of fluorescent dsRNA probe binding to DNA at 200 uM at 200 uM pre-incubated for 5 mins before dsRNA addition and measured after 5 mins by ethidium bromide displacement based EMSA method relative to control; type: nucleic-acid assay
RNA = experiment: Binding affinity to RNA (unknown origin) assessed as inhibition of fluorescent dsRNA probe binding to DNA at 200 uM at 200 uM pre-incubated for 5 mins before dsRNA addition and measured after 5 mins by ethidium bromide displacement based EMSA method relative to control; type: nucleic-acid assay
Ebolavirus [2] = experiment: Inhibition of fluorescent dsRNA probe binding to N-terminal His-tagged recombinant Ebola virus VP35 interferon inhibitory domain at 200 uM pre-incubated for 5 mins before dsRNA addition and measured after 5 mins by ethidium bromide displacement based EMSA method relative to control
Method in brief: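 Recombinant VP35 IID was expressed in E. coli BL-21 and purified on Ni-NTA. It was 400 nM before probe addition, in 10 mM Tris-HCl pH 7.5, 10 mM NaCl, 10% glycerol, with 200 μM compound for 5 min. An equal volume of 60 nM Cy5.5-labelled 10-bp dsRNA was added, then 5 min at room temperature and then on ice. Run on 1% agarose in chilled TAE; infrared scan.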

[3] = (§1) Inhibition of fluorescent dsRNA probe binding to N-terminal His-tagged recombinant Ebola virus VP35 interferon inhibitory domain pre-incubated for 5 mins before dsRNA addition and measured after 5 mins by ethidium bromide displacement based EMSA method relative to control; set-up: species or system Ebolavirus
Method in brief: (§2)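 EMSA: Ni-NTA-purified recombinant VP35 IID was 400 nM before probe addition, in Tris-HCl pH 7.5/NaCl/10% glycerol buffer. Compound was diluted twofold serially from 200 μM and incubated 5 min. An equal volume of 60 nM Cy5.5-dsRNA probe was added, then 5 min at room temperature and then on ice. Agarose gel, infrared scan; IC50 taken from the dose-response.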

Ebolavirus [4] = experiment: as §1; method in brief: as §2

Compound | Activity (Ebolavirus [1]) [%] | Activity (DNA) | Activity (RNA) | inhibition (Ebolavirus [2]) | IC50 [3] [µM] | inhibition (Ebolavirus [4])
CCC(=O)NNC(/C=C/c1cccc(O)c1)=C1/S/C(=N\c2ccc(C)cc2[N+](=O)[O-])N=C1C | 73.8 to 92.7 | inactive | inactive |  |  | 
Nc1nnc2nc(CC(=O)c3cccc([N+](=O)[O-])c3)c(CC(=O)c3cccc([N+](=O)[O-])c3)nn12 | 60.7 to 88.8 | inactive | inactive |  |  | 
CN1CCN(CCSC(=O)C(Cl)(c2ccccc2)C2CCCC2)CC1 (stereo not drawn) | 72.3 to 91.8 | inactive | inactive | > 50% |  | 
CCOC(=O)NC(NC(=O)OCC)c1ccc(C(NC(=O)OCC)NC(=O)OCC)cc1 | 79.6 to 108 | inactive | inactive | > 50% |  | 
c1coc(CNCNCc2ccco2)c1 | 45 to 98.4 | inactive | inactive | inactive |  | 
COC1=C/C(=C/C=C(\NNC(=S)NN)c2sc(NNC(C)=O)nc2C)C=CC1=O | 81.5 | inactive | inactive |  | 20 | Dose-dependent effect
CNCc1ccco1 | 110 to 117 | inactive | inactive | inactive |  | 
Cc1nc(-n2nc(-c3ccccc3)cc2-c2ccccc2)sc1C(=O)/C=C/c1ccc([N+](=O)[O-])cc1 | 76.3 | inactive | inactive |  |  | 
NC(=O)NC(NC(=O)NC(NC(N)=O)c1ccco1)c1ccco1 (stereo not drawn) | 98.1 to 116 | inactive | inactive | > 50% | 4 | 
CCOc1ccccc1C(SCC(=O)O)SCC(=O)O | 92 to 107 | inactive | inactive | > 50% |  | 
O=C(OCCCCOC(=O)N1C(=O)c2ccccc2C1=O)N1C(=O)c2ccccc2C1=O | 46.8 to 78.5 | Active | Active | > 50% |  | 
